# In ChEMBL document CHEMBL4765248, “Design, synthesis, biological evaluation and molecular docking study of novel thieno[3,2-d]pyrimidine derivatives as potent FAK inhibitors” (Eur J Med Chem, 2020):
# Assays:
# [1] = system: U-87 MG; test: Antiproliferative activity against human U-87MG cells assessed as inhibition of cell growth measured after 72 hrs by MTT assay; type: functional, cell-based, U-87MG ATCC
# Outline: (§1)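 Cells were seeded at 4000–5000/well and held 24 h at 37 °C in 5% CO2. Compounds were added at the indicated final concentrations and incubated 72 h. MTT was added (5 mg/mL in PBS, stated as final) for 4 h at 37 °C. Formazan was dissolved in DMSO and absorbance read at 490 nm. The 50% growth-inhibitory concentration is the mean of three independent experiments ± SE.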
# [2] = system: MDA-MB-231; test: Antiproliferative activity against human MDA-MB-231 cells assessed as inhibition of cell growth measured after 72 hrs by MTT assay; type: functional, cell-based; details: MDA-MB-231, 72 h; outline: as §1
# [3] = system: HK-2; test: Cytotoxicity against human HK2 cells assessed as inhibition of cell proliferation measured after 72 hrs by MTT assay; type: cell-based; details: HK-2, 72 h; outline: as §1
# [4] = biological target: Serine/threonine-protein kinase B-raf (Homo sapiens) (UniProt P15056); test: Inhibition of GST-tagged human full length BRAF expressed in baculovirus expression system at 1 uM by Selectscreen kinase assay
# Outline: (§2)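 Single-point screen at 1 μM final against a panel of 25 kinases using a commercial profiling service; mean of three independent experiments each run in triplicate.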
# [5] = biological target: Fibroblast growth factor receptor 4 (Homo sapiens) (UniProt P22455); test: Inhibition of His-tagged human FGFR4 cytoplasmic domain expressed in baculovirus expression system at 1 uM by Selectscreen kinase assay; outline: as §2
# [6] = biological target: Interleukin-1 receptor-associated kinase 4 (Homo sapiens) (UniProt Q9NWZ3); test: Inhibition of His-tagged full length human IRAK4 expressed in baculovirus expression system at 1 uM by Selectscreen kinase assay; outline: as §2
# [7] = biological target: Mitogen-activated protein kinase 1 (Homo sapiens) (UniProt P28482); test: Inhibition of GST-tagged full length human ERK2 expressed in Escherichia coli at 1 uM by Selectscreen kinase assay; outline: as §2
# [8] = system: Hepatocyte growth factor receptor (Homo sapiens), P08581 [Y1235D]; test: Inhibition of GST-tagged partial length human MET (956-1390 residues) Y1235D mutant expressed in insect expression system at 1 uM by Selectscreen kinase assay; outline: as §2
# [9] = biological target: Protein kinase C theta type (Homo sapiens) (UniProt Q04759); test: Inhibition of His-tagged full length human PKC theta expressed in baculovirus expression system at 1 uM by Selectscreen kinase assay; outline: as §2
# [10] = biological target: Rho-associated protein kinase 1 (Homo sapiens) (UniProt Q13464); test: Inhibition of GST-tagged recombinant human ROCK1 catalytic domain (1-535) expressed in baculovirus expression system at 1 uM by Selectscreen kinase assay; outline: as §2
# [11] = system: MDA-MB-231; test: Induction of apoptosis in human MDA-MB-231 cells assessed as late apoptotic cells at 0.1 uM incubated for 48 hrs by Annexin V-FITC/PI staining based flow cytometric analysis (reference value: 1.49%); type: functional
# [12] = system: MDA-MB-231; test: Induction of apoptosis in human MDA-MB-231 cells assessed as necrotic cells at 0.2 uM incubated for 48 hrs by Annexin V-FITC/PI staining based flow cytometric analysis (reference value: 1.08%); type: functional
# [13] = system: MDA-MB-231; test: Induction of apoptosis in human MDA-MB-231 cells assessed as early apoptotic cells at 0.4 uM incubated for 48 hrs by Annexin V-FITC/PI staining based flow cytometric analysis (reference value: 1.58%); type: functional
# [14] = system: MDA-MB-231; test: Induction of apoptosis in human MDA-MB-231 cells assessed as necrotic cells at 0.4 uM incubated for 48 hrs by Annexin V-FITC/PI staining based flow cytometric analysis (reference value: 1.08%); type: functional
# [15] = system: MDA-MB-231; test: Induction of cell cycle arrest in human MDA-MB-231 cells assessed as accumulation of cells at G0/G1 phase at 0.1 uM measured after 48 hrs by PI staining based flow cytometry method (reference value: 43.43%); type: functional
# [16] = system: MDA-MB-231; test: Induction of cell cycle arrest in human MDA-MB-231 cells assessed as accumulation of cells at G2/M phase at 0.1 uM measured after 48 hrs by PI staining based flow cytometry method (reference value: 17.40%); type: functional
# [17] = system: MDA-MB-231; test: Induction of cell cycle arrest in human MDA-MB-231 cells assessed as accumulation of cells at G0/G1 phase at 0.2 uM measured after 48 hrs by PI staining based flow cytometry method (reference value: 43.43%); type: functional
# [18] = system: MDA-MB-231; test: Induction of cell cycle arrest in human MDA-MB-231 cells assessed as accumulation of cells at G2/M phase at 0.4 uM measured after 48 hrs by PI staining based flow cytometry method (reference value: 17.40%); type: functional
# [19] = Metabolic stability in rat liver microsomes assessed as parent compound remaining at 1 uM measured after 60 mins in absence of NADPH by LC-MS/MS analysis; type: ADME, Microsome; details: read-out: Stabilty
# Outline: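 Rat liver microsomes (0.5 mg/mL) were incubated at 37 °C with 1 μM compound in pH 7.4 potassium phosphate/MgCl2 buffer for 1 h, with buffer in place of the NADPH regeneration system. After acetonitrile precipitation, percent parent remaining was measured by LC-MS/MS.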
# [20] = Intrinsic clearance in rat liver at 1 uM measured after 60 mins in presence of NADPH by LC-MS/MS analysis; type: ADME; details: 1 h
# Outline: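 Rat liver microsomes (0.5 mg/mL) were incubated at 37 °C with 1 μM compound in 100 mM potassium phosphate, pH 7.4, with 10 mM MgCl2. Reaction was started with prewarmed NADPH cofactor and sampled at 0, 5, 10, 20, 30 and 60 min. Protein was precipitated with cold acetonitrile and supernatants analysed by LC-MS/MS to give half-life, 1 h remaining and intrinsic clearance.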
# [21] = system: A549; test: Antiproliferative activity against human A549 cells assessed as cell viability at 0.1 uM measured after 24 hrs by MTT assay (reference value: 100%); type: functional; details: read-out: Activity
# [22] = system: A549; test: Antiproliferative activity against human A549 cells assessed as cell viability at 0.5 uM measured after 24 hrs by MTT assay (reference value: 100%); type: functional; details: read-out: Activity
# [23] = system: A549; test: Antiproliferative activity against human A549 cells assessed as cell viability at 2.5 uM measured after 24 hrs by MTT assay (reference value: 100%); type: functional; details: read-out: Activity
# [24] = system: A549; test: Antiproliferative activity against human A549 cells assessed as cell viability at 2.5 uM measured after 72 hrs by MTT assay (reference value: 100%); type: functional; details: read-out: Activity
# [25] = system: MDA-MB-231; test: Antiproliferative activity against human MDA-MB-231 cells assessed as cell viability at 0.1 uM measured after 24 hrs by MTT assay (reference value: 100%); type: functional; details: read-out: Activity
# [26] = system: MDA-MB-231; test: Antiproliferative activity against human MDA-MB-231 cells assessed as cell viability at 2.5 uM measured after 72 hrs by MTT assay (reference value: 100%); type: functional; details: read-out: Activity
# [27] = system: A549; test: Antiproliferative activity against human A549 cells assessed as reduction in cell viability measured after 24 to 72 hrs by MTT assay; type: functional, cell-based; details: dose 0.1-2.5 µM, time 24-72 hrs
# [28] = system: MDA-MB-231; test: Antiproliferative activity against human MDA-MB-231 cells assessed as reduction in cell viability measured after 24 to 72 hrs by MTT assay; type: functional, cell-based; details: dose 0.1-2.5 µM, time 24-72 hrs
# [29] = system: A549; test: Antiproliferative activity against human A549 cells assessed as reduction in cell viability at 0.1 to 2.5 uM by MTT assay; type: functional, cell-based; details: dose 0.1-2.5 µM, time 24-72 hrs, TDE = time-dependent effect
# Chain of Serine/threonine-protein kinase B-raf (Homo sapiens) (P15056 whole entry): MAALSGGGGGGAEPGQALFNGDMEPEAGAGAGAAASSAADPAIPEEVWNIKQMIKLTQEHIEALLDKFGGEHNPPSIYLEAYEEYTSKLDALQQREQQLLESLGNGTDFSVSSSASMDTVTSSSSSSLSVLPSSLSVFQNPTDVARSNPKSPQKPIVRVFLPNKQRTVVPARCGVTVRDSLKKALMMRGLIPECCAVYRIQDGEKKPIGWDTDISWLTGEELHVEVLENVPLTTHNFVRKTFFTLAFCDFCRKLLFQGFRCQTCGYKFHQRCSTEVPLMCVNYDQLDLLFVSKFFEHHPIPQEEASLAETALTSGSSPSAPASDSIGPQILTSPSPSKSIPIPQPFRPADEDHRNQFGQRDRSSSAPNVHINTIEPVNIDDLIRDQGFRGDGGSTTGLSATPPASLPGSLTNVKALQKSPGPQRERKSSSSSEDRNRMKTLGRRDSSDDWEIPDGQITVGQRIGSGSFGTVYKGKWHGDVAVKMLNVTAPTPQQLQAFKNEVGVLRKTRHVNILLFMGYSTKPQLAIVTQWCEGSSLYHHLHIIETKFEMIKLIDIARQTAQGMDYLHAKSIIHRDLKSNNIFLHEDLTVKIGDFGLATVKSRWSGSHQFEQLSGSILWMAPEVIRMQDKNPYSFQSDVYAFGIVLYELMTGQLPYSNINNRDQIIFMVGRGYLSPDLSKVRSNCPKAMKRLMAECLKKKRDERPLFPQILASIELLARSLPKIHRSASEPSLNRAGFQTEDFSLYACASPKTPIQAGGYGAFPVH
# Chain of Interleukin-1 receptor-associated kinase 4 (Homo sapiens) (Q9NWZ3 whole entry): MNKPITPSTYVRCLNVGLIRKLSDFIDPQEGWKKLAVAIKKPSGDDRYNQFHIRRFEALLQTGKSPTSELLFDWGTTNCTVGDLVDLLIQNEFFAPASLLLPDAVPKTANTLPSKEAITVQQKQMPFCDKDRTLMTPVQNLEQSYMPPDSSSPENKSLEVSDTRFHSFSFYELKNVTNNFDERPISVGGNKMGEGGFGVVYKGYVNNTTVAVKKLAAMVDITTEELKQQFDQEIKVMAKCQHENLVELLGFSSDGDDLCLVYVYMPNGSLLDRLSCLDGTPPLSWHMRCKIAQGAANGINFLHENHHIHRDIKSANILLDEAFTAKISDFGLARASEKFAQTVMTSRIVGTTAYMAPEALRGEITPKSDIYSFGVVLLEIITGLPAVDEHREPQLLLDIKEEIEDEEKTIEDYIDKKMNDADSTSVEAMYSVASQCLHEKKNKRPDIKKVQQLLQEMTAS
# Chain of Rho-associated protein kinase 1 (Homo sapiens) (Q13464 2-1354 limits assumed): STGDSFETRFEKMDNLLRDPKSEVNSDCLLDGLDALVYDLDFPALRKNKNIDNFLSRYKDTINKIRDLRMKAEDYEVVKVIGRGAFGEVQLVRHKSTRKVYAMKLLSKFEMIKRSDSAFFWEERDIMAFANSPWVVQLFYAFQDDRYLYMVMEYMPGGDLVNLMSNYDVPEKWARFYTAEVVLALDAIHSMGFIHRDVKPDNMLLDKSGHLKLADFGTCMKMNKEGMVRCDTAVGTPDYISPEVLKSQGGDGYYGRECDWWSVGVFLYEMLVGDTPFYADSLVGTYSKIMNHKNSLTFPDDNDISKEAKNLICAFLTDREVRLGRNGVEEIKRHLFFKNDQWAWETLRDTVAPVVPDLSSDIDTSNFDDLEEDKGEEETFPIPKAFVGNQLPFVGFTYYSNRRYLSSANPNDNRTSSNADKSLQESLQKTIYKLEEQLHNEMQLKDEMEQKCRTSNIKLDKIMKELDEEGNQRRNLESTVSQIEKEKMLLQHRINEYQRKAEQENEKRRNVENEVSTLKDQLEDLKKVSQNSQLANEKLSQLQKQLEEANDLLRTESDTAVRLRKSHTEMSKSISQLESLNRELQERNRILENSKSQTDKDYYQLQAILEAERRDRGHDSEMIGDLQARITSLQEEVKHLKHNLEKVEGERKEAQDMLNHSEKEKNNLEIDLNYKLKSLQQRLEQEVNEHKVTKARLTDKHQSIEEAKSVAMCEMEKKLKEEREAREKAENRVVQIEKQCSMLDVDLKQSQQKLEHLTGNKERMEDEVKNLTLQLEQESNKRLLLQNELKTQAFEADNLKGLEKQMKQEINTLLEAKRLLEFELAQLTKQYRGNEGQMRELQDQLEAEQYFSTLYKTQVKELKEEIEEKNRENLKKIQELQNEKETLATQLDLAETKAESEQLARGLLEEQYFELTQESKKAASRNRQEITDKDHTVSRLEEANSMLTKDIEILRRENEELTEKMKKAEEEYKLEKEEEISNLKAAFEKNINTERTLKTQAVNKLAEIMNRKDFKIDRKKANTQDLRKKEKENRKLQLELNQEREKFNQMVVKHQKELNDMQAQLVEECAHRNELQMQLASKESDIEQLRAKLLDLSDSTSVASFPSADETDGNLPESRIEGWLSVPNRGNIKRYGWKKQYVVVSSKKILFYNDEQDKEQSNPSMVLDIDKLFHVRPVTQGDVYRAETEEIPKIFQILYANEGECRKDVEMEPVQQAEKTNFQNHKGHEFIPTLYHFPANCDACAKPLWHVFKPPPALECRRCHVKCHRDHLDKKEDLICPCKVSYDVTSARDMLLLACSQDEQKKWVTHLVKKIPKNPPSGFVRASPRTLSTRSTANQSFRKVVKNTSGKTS
# Chain of Mitogen-activated protein kinase 1 (Homo sapiens) (P28482 whole entry, the tested form may be a part): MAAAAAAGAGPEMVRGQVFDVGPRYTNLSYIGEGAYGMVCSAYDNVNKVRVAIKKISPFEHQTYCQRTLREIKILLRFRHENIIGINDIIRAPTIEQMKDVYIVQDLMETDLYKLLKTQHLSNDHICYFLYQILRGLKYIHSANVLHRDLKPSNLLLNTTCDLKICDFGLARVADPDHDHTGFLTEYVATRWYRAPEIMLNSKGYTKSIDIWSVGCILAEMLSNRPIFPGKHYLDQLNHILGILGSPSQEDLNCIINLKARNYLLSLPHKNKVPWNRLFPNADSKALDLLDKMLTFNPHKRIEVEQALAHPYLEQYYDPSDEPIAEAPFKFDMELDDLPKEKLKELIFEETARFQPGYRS
# Chain of Hepatocyte growth factor receptor (Homo sapiens), P08581 [Y1235D] (P08581 whole entry Y1235D, the tested form may be a part): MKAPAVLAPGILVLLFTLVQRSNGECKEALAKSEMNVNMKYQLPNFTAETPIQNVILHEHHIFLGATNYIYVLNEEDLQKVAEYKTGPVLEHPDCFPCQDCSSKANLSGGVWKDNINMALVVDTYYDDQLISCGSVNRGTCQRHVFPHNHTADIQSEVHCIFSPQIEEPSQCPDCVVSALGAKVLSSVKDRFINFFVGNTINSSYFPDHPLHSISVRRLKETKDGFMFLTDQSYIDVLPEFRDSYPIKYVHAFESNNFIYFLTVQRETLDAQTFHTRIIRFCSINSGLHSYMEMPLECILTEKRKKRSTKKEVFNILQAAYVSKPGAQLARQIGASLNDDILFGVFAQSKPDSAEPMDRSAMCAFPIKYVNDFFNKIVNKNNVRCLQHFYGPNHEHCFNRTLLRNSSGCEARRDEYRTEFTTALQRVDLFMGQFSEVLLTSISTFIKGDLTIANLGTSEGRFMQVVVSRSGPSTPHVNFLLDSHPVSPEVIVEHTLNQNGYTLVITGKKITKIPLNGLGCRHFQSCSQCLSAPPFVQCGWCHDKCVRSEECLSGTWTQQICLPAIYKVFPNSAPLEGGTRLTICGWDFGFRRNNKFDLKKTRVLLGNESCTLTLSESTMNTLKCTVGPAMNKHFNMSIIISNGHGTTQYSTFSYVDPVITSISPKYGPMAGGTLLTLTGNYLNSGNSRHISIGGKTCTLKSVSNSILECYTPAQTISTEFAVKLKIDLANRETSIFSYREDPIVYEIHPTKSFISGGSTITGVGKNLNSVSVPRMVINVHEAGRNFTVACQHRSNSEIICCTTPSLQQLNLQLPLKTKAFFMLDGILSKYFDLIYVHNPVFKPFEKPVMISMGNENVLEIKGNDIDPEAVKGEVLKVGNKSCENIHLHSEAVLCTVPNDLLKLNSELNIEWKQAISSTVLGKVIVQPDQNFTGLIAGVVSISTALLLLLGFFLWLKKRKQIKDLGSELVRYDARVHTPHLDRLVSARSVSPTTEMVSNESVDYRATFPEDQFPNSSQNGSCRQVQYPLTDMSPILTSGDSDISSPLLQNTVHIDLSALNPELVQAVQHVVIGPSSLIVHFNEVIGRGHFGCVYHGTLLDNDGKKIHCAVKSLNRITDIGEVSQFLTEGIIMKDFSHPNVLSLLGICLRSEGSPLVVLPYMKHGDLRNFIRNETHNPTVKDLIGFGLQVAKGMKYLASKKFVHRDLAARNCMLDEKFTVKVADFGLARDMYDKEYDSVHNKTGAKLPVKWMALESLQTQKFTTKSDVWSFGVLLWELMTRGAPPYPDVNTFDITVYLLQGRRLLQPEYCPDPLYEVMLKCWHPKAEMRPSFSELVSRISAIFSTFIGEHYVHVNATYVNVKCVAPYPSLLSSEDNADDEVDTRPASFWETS
# Chain of Protein kinase C theta type (Homo sapiens) (Q04759 whole entry, looked up, the tested form may be a part): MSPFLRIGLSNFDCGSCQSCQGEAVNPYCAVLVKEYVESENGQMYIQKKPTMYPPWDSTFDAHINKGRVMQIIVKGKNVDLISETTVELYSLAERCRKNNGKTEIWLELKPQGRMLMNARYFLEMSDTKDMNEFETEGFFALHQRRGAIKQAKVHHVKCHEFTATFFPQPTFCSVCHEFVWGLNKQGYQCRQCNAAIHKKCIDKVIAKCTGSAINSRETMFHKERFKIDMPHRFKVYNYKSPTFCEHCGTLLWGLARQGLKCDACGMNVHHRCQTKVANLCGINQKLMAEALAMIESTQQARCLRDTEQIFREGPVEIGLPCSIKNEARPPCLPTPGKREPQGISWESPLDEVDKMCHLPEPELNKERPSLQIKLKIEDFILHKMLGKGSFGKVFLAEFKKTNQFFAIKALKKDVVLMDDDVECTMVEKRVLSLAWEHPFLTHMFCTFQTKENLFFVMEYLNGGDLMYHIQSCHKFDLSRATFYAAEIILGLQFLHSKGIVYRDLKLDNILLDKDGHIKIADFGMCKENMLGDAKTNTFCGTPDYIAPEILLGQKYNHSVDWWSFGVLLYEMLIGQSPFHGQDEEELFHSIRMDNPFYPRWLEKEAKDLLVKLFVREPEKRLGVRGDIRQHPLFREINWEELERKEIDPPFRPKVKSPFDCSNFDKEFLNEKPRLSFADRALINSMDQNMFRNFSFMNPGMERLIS
smiles,measurement,setting,value
COc1ccccc1-c1csc2cnc(Nc3ccc(C(=O)NC4CCNCC4)c(F)c3)nc12,IC50,[1],160 nM
same,IC50,[2],190 nM
same,IC50,[3],3320 nM
same,inhibition,[4],51%
same,inhibition,[5],66%
same,inhibition,[6],72%
same,inhibition,[7],1%
same,inhibition,[8],72%
same,inhibition,[9],48%
same,inhibition,[10],33%
same,Activity,[11],4.36%
same,Activity,[12],1.72%
same,Activity,[13],15.61%
same,Activity,[14],4.4%
same,Activity,[15],45.25%
same,Activity,[16],12.79%
same,Activity,[17],51.4%
same,Activity,[18],3.55%
same,"remaining at 1 h, 1 µM",[19],92.1%
same,CLH,[20],18.6 µL/min/mg
same,viability at 0.1 µM,[21],96.4%
same,viability at 0.5 µM,[22],79.1%
same,viability at 2.5 µM,[23],51.5%
same,viability at 2.5 µM,[24],18.8%
same,viability at 0.1 µM,[25],97.6%
same,viability at 2.5 µM,[26],9.1%
same,Activity,[27],Dose-dependent effect
same,Activity,[28],Dose-dependent effect
same,Activity,[29],Tde
